Data: article PMC7001660 (Molecular cell, 2019)

Tested on: M2 anti-FLAG antibody
Test: Prot-MaP on-chip limit of detection
Assay type: binding, mouse
Conditions: for fluorescence signal relative to WT: quantified fluorescence medians across M2 concentrations, Fig. 2B
Outline: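 Run at 25°C: M2 at 1, 3.2, 10, 32, 100nM (45 min each), each followed by wash and 35nM Alexa555 anti-mouse secondary (37 min). Zero-primary secondary gives baseline. Per-variant cluster medians used; threshold 3σ above negative-set mean; LoD by inter/extrapolation.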

fold lower LoD than WT (LoD of WT FLAG (DYKDDDDK) relative to variant)	fluorescence signal relative to WT	Sequence
7.9 fold	much higher signal than WT	DYKDEDLL [superFLAG]
	much higher signal than WT	DYKDDDDKGDYKDHD [2xFLAG, reference compound]
